Measured values taken from ChEMBL document CHEMBL1122022, “Catechol O-methyltransferase. 10. 5-Substituted 3-hydroxy-4-methoxybenzoic acids (isovanillic acids) and 5-substituted 3-hydroxy-4-methoxybenzaldehydes (isovanillins) as potential inhibitors” (J Med Chem, 1982).
Each block holds one compound with its values, some of them ahead of it. Calls of active or inactive are those of the source. The rule behind the calls is not given here.

Columns and labels:
[1] = molecular target: T1, Catechol O-methyltransferase (Rattus norvegicus) (UniProt P22734); assay: Ability to inhibit Catechol O-methyltransferase from rat liver at a concentration of 1 mM. Inhibition pattern was reported; Noncompetitive kinetics
T1 sequence (whole entry): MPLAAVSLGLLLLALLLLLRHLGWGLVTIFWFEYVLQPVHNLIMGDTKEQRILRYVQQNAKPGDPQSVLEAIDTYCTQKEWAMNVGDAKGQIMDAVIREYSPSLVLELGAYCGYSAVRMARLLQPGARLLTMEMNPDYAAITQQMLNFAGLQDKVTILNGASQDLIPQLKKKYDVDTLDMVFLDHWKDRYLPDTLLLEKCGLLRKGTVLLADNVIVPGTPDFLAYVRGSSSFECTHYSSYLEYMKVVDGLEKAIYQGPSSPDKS
Summary of the method: (§1)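 COMT purified from male Sprague–Dawley rat liver (180–200 g) through the calcium phosphate step, then reactivated before use by 40 min preincubation at 37 °C in pH 7.6 phosphate buffer with 4 mM DTT. Radiochemical assay: 3,4-dihydroxybenzoic acid variable (0.02–0.20 mM), SAM 0.2 mM plus 0.05 μCi SAM-¹⁴CH₃, Mg²⁺ 1 mM, DTT 4 mM, 100 mM phosphate pH 7.6. Inhibition pattern and Kis/Kii taken from double-reciprocal plots.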

[2] = molecular target: T1, Catechol O-methyltransferase (Rattus norvegicus); assay: Ability to inhibit Catechol O-methyltransferase from rat liver. kinetic inhibition Kii constant was reported; summary of the method: as §1
[3] = molecular target: T1, Catechol O-methyltransferase (Rattus norvegicus); assay: Ability to inhibit Catechol O-methyltransferase from rat liver. kinetic inhibition Kis constant was reported; summary of the method: as §1
[4] = molecular target: T1, Catechol O-methyltransferase (Rattus norvegicus); assay: Ability to inhibit Catechol O-methyltransferase from rat liver at a concentration of 1 mM. Inhibition pattern was reported; No inhibitory activity; summary of the method: as §1
[5] = molecular target: T1, Catechol O-methyltransferase (Rattus norvegicus); assay: Ability to inhibit Catechol O-methyltransferase kinetic inhibition Kii constant was reported.; summary of the method: as §1
[6] = molecular target: T1, Catechol O-methyltransferase (Rattus norvegicus); assay: Ability to inhibit Catechol O-methyltransferase kinetic inhibition Kis constant was reported.; summary of the method: as §1
[7] = molecular target: T1, Catechol O-methyltransferase (Rattus norvegicus); assay: Ability to inhibit Catechol O-methyltransferase from rat liver at a concentration of 1 mM. Inhibition pattern was reported; Competitive kinetics; summary of the method: as §1
[8] = molecular target: T1, Catechol O-methyltransferase (Rattus norvegicus); assay: Ability to inhibit Catechol O-methyltransferase. Following kinetic inhibition constants Kii was reported; summary of the method: as §1
[9] = molecular target: T1, Catechol O-methyltransferase (Rattus norvegicus); assay: Ability to inhibit Catechol O-methyltransferase. Following kinetic inhibition constants Kis was reported; summary of the method: as §1

inhibition pattern [1]: Noncompetitive kinetics
Kii [2]: 247 µM
Kis [3]: 50.2 µM
SMILES: COc1c(O)cc(C(=O)O)cc1[N+](=O)[O-]

inhibition [4]: inactive
SMILES: COc1c(O)cc(C(=O)O)cc1N(C)C

inhibition pattern [1]: Noncompetitive kinetics
Kii [5]: 16.5 µM
Kis [6]: 31.8 µM
SMILES: COc1c(O)cc(C=O)cc1Br

inhibition [7]: Competitive kinetics
Kis [3]: 340 µM
SMILES: COc1c(O)cc(C(=O)O)cc1Br

inhibition [1]: Noncompetitive kinetics
Kii [5]: 48.4 µM
Kis [6]: 56.9 µM
SMILES: COc1c(O)cc(C=O)cc1F

inhibition [4]: inactive
SMILES: COc1c(O)cc(C(=O)O)cc1I

inhibition pattern [1]: Noncompetitive kinetics
Kii [2]: 571 µM
Kis [3]: 589 µM
SMILES: COc1c(O)cc(C(=O)O)cc1C#N

inhibition [7]: Competitive kinetics
Kis [3]: 394 µM
SMILES: COc1c(O)cc(C(=O)O)cc1Cl

inhibition [4]: inactive
SMILES: COc1ccc(C(=O)O)cc1O

inhibition pattern [1]: Noncompetitive kinetics
Kii [5]: 16.1 µM
Kis [6]: 9.98 µM
SMILES: COc1c(O)cc(C=O)cc1O

inhibition pattern [1]: Noncompetitive kinetics
Kii [8]: 272 µM
Kis [9]: 885 µM
SMILES: CCOC(=S)Sc1cc(C=O)cc(O)c1OC

inhibition [4]: inactive
SMILES: COc1c(N)cc(C(=O)O)cc1O

inhibition pattern [1]: Noncompetitive kinetics
Kii [2]: 521 µM
Kis [3]: 999 µM
SMILES: COc1cc(C(=O)O)cc(O)c1OC

SMILES: COc1ccc(C=O)cc1O
inhibition [4]: inactive

inhibition pattern [1]: Noncompetitive kinetics
Kii [5]: 56.6 µM
Kis [6]: 111 µM
SMILES: COc1c(O)cc(C=O)cc1I

inhibition pattern [1]: Noncompetitive kinetics
Kii [5]: 10.8 µM
Kis [6]: 31.6 µM
SMILES: COc1c(O)cc(C=O)cc1Cl

inhibition [7]: Competitive kinetics
Kis [6]: 0.7 µM
SMILES: COc1c(O)cc(C=O)cc1[N+](=O)[O-]
